Laboratory results from ChEMBL document CHEMBL3046176, “Synthesis, crystal structure, and biological activities of 2-cyanoacrylates containing furan or tetrahydrofuran moieties” (2007).

Tests used:
Type in all cases: functional
Tobacco mosaic virus = assay: Antiviral activity against Tobacco mosaic virus (TMV) inoculated in fresh tobacco leaf at 100 mg/L by half-leaf method
How it was run: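 Half-leaf method on tobacco leaves at the 5-6 growth stage. Leaves were inoculated with TMV by juice-leaf rubbing at 5.88 × 10-2 µg/mL and cut along the main vein. One half was immersed in test solution and the other in double distilled water for 20 min, then cultured at 25 °C for 72 h, in triplicate. Inhibition = 100(CK − A)/CK, from average lesion counts.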

Cladosporium cucumerinum = assay: Antifungal activity against Cladosporium cucumerinum assessed as inhibition of mycelium growth at 50 mg/L at 26 degC measured after 72 hr
How it was run: (§1)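 Mycelium growth assay on agar. 1 mL test solution (50 mg/L) was poured into a 9 cm plate with 9 mL agar medium. Controls used sterile water in its place. A 4 mm plug from the margin of an actively growing colony was placed in the centre and incubated at 26 °C. Hyphal diameter was measured over 72 h, in triplicate. Inhibition % = (control diameter − treated diameter)/control diameter.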

Mycosphaerella arachidis = assay: Antifungal activity against Mycosphaerella arachidis assessed as inhibition of mycelium growth at 50 mg/L at 26 degC measured after 72 hr; how it was run: as §1
[1] = test system: Botryosphaeria berengeriana; assay: Antifungal activity against Botryosphaeria berengeriana assessed as inhibition of mycelium growth at 50 mg/L at 26 degC measured after 72 hr; how it was run: as §1
Alternaria solani = assay: Antifungal activity against Alternaria solani assessed as inhibition of mycelium growth at 50 mg/L at 26 degC measured after 72 hr; how it was run: as §1
Fusarium graminearum = assay: Antifungal activity against Fusarium graminearum assessed as inhibition of mycelium growth at 50 mg/L at 26 degC measured after 72 hr
How it was run: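 Mycelium growth test on agar plates: 1 mL test solution (50 mg/L) mixed with 9 mL agar medium; sterile water in place of test solution for controls. 4 mm inocula cut from margins of actively growing colonies, placed at plate centre, incubated at 26 °C; mycelium diameter measured over 72 h. Inhibition % from mean hyphal diameter against control. Triplicate.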

Cucumis sativus = assay: Plant growth regulatory activity in Cucumis sativus (cucumber) seed assessed as number of root at 10 mg/L at 26 degC measured after 5 days
How it was run: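 Cucumber seeds were incubated at 26 °C in the dark for 72 h, then 10 cotyledons were excised and treated. Incubation continued at 26 °C in the dark for 5 days. Roots were counted, with water-only controls, in triplicate.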

Digitaria sanguinalis [2] = assay: Herbicidal activity against hairy crabgrass Digitaria sanguinalis (hairy crabgrass) assessed as herbicidal damage at 1.5 kg/ha measured after preemergence treatment; settings: pre-emergence
How it was run: (§2)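 Seeds were sown in 6 cm boxes of artificial mixed soil, covered with plastic film until emergence, and grown in a greenhouse. Sprays were applied right after sowing (preemergence) or after the first true leaf expanded (postemergence). Controls received the same amount of water/DMF/Tween 20. Above-ground fresh weight was taken 10 days after treatment, in triplicate, as % damage versus control.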

Medicago sativa [3] = assay: Herbicidal activity against Medicago sativa (alfalfa) assessed as herbicidal damage at 1.5 kg/ha measured after preemergence treatment; settings: pre-emergence; how it was run: as §2
Amaranthus retroflexus [4] = assay: Herbicidal activity against Amaranthus retroflexus assessed as herbicidal damage at 1.5 kg/ha measured after preemergence treatment; settings: pre-emergence; how it was run: as §2
Brassica napus [5] = assay: Herbicidal activity against rape Brassica napus (oilseed rape) assessed as herbicidal damage at 1.5 kg/ha measured after preemergence treatment; settings: pre-emergence; how it was run: as §2
Digitaria sanguinalis [6] = assay: Herbicidal activity against hairy crabgrass Digitaria sanguinalis (hairy crabgrass) assessed as herbicidal damage at 1.5 kg/ha measured after postemergence treatment; settings: post-emergence; how it was run: as §2
Medicago sativa [7] = assay: Herbicidal activity against Medicago sativa (alfalfa) assessed as herbicidal damage at 1.5 kg/ha measured after postemergence treatment; settings: post-emergence; how it was run: as §2
Amaranthus retroflexus [8] = assay: Herbicidal activity against Amaranthus retroflexus assessed as herbicidal damage at 1.5 kg/ha measured after postemergence treatment; settings: post-emergence; how it was run: as §2
Brassica napus [9] = assay: Herbicidal activity against rape Brassica napus (oilseed rape) assessed as herbicidal damage at 1.5 kg/ha measured after postemergence treatment; settings: post-emergence; how it was run: as §2

| Structure (SMILES) | Activity (Tobacco mosaic virus) [%] | inhibition at 50 µg/mL (Cladosporium cucumerinum) [%] | inhibition at 50 µg/mL (Mycosphaerella arachidis) [%] | inhibition at 50 µg/mL [1] [%] | inhibition at 50 µg/mL (Alternaria solani) [%] | inhibition at 50 µg/mL (Fusarium graminearum) [%] | Activity (Cucumis sativus) [%] | inhibition at 1500 g/ha (Digitaria sanguinalis [2]) [%] | inhibition at 1500 g/ha (Medicago sativa [3]) [%] | inhibition at 1500 g/ha (Amaranthus retroflexus [4]) [%] | inhibition at 1500 g/ha (Brassica napus [5]) [%] | inhibition at 1500 g/ha (Digitaria sanguinalis [6]) [%] | inhibition at 1500 g/ha (Medicago sativa [7]) [%] | inhibition at 1500 g/ha (Amaranthus retroflexus [8]) [%] | inhibition at 1500 g/ha (Brassica napus [9]) [%] |
| --- | --- | --- | --- | --- | --- | --- | --- | --- | --- | --- | --- | --- | --- | --- | --- |
| CCC/C(NCC1CCOC1)=C(\C#N)C(=O)OCCOCC (stereo not given) | 9.4 | 21.1 | 41.1 | 27.3 | 10.7 | 0 | 5.4 | 0 | 0 | 9.5 | 0 | 1 | 11.4 | 8.1 | 58.8 |
| CCC/C(NCc1ccoc1)=C(\C#N)C(=O)OCCOCC | 0 | 21.1 | 12.5 | 31.8 | 25 | 16.7 | -6.6 | 35.7 | 4.5 | 0 | 0 | 0 | 31.1 | 14.3 | 25.2 |
| CCOCCOC(=O)/C(C#N)=C(\NCc1ccco1)C(C)C | 0 | 13.2 | 37.5 | 22.7 | 17.9 | 23.3 | 2.4 | 37.8 | 4.5 | 6.3 | 3.3 | 0 | 26.3 | 41.9 | 56.3 |
| CCC/C(NCC1CCCO1)=C(\C#N)C(=O)OCCOCC (stereo not given) | 0 | 10.5 | 32.1 | 4.5 | 0 | 23.3 | 8.4 | 0 | 15 | 0 | 0 | 0 | 19.2 | 16.4 | 36.3 |
| CCOCCOC(=O)/C(C#N)=C(\NCC1CCOC1)C(C)C (stereo not given) | 4.9 | 5.3 | 17.9 | 9.1 | 0 | 0 | 14.4 | 0 | 2.3 | 12.6 | 0 | 57.6 | 41.3 | 37.8 | 88.2 |
| CCOCCOC(=O)/C(C#N)=C(/CC)NCc1ccco1 | 13.3 | 21.1 | 35.7 | 27.3 | 0 | 20 | 11.4 | 12.1 | 0 | 9.5 | 16.3 | 27.3 | 35.9 | 22.6 | 47.9 |
